The target in assay [1] is T1, Cannabinoid receptor 1 (Homo sapiens, UniProt P21554). As to the kind of experiment: Inverse agonist activity at human recombinant CB1 receptor expressed CHO cells membrane by [35S]GTPgamma binding assay. The assay is classed as functional, cell membranes. The method in brief:
(§1)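 GTPγ[35S] binding in CHO membranes expressing recombinant hCB1 or hCB2. Membranes preincubated with GDP (30 μM solution) on ice for at least 15 min, then mixed with GTPγ[35S] and WGA SPA beads. Incubated 1 h at room temperature, centrifuged, held 1 h more, then counted. Eight concentrations (0.001–10 μM) in duplicate, reported as the mean of two. Emax expressed as % of the reference agonist.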

The target in assay [2] is T2, Cannabinoid receptor 2 (Homo sapiens, UniProt P34972). As to the kind of experiment: Inverse agonist activity at human recombinant CB2 receptor expressed CHO cells membrane by [35S]GTPgamma binding assay relative to 2-((1R,2R,5R)-5-hydroxy-2-(3-hydroxypropyl)cyclohexyl)-5-(2-methyloctan-2-yl)phenol. The assay is classed as functional, cell membranes. The method in brief: as §1

For assay [3], the target named is T2, Cannabinoid receptor 2. The assay can be described thus: Inverse agonist activity at human recombinant CB2 receptor expressed CHO cells membrane by [35S]GTPgamma binding assay. It counts as functional, cell membranes. The method in brief: as §1
Assay [4] has as its system Rattus norvegicus. As to the kind of experiment: Antiallodynic activity in Sprague-Dawley rat L5/L6 spinal nerve tight ligated neuropathic pain model assessed as paw withdrawal threshold at 10 mg/kg, ip […] ipsilateral injured paw. On the set-up: dose 10 mg/kg. The assay is classed as functional, organism-based. The method in brief: (§2)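 Adult male Sprague–Dawley rats (120–150 g). Left L5 and L6 spinal nerves tightly ligated with 6–0 silk under isoflurane. Tested 10–14 days after ligation. Drugs given ip. Vehicle was N-methylpyrrolidone 30%, propylene glycol 30%, ethanol 10%, Cremophor 10% and water. For […], given 15 min before the ip CB2 agonist. Von Frey up–down 50% withdrawal threshold (cutoff 15 g) and %MPE, n = 5 per group.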

Assay [5] addresses T2, Cannabinoid receptor 2. As to the kind of experiment: Binding affinity to CB2 receptor by competition binding assay. The method in brief: (§3)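 Competition binding on membranes of CHO-K1 cells expressing hCB2 (0.25 μg protein/well). Buffer was 50 mM Tris pH 7.4, 2.5 mM EDTA, 0.5% BSA, with 1 nM [3H]-labelled reference ligand. Nonspecific binding defined with 10 μM unlabelled ligand. Incubated 60 min at 30 °C, then filtered and counted by liquid scintillation. Duplicates at several concentrations. IC50 from a one-site fit, converted to Ki by Cheng–Prusoff.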

For assay [6], the target named is T2, Cannabinoid receptor 2. As to the kind of experiment: Binding affinity to CB2 receptor. The method in brief: as §3
The target in assay [7] is T2, Cannabinoid receptor 2. The assay can be described thus: Inverse agonist activity at CB2 receptor. The assay is classed as functional. The method in brief:
as §1

Assay [8] deals with T1, Cannabinoid receptor 1. As to the kind of experiment: Inverse agonist activity at human recombinant CB1 receptor expressed CHO cells membrane by [35S]GTPgamma binding assay relative to 2-((1R,2R,5R)-5-hydroxy-2-(3-hydroxypropyl)cyclohexyl)-5-(2-methyloctan-2-yl)phenol. It counts as functional, cell membranes. The method in brief: as §1
Assay [9] addresses T2, Cannabinoid receptor 2. The assay can be described thus: Agonist activity at human CB2 receptor expressed CHO cells by [35S]GTPgamma binding assay. It counts as functional, cell-based.
The target of assay [10] is T2, Cannabinoid receptor 2. As to the kind of experiment: Displacement of [3H] 2-((1R,2R,5R)-5-hydroxy-2-(3-hydroxypropyl)cyclohexyl)-5-(2-methyloctan-2-yl)phenol from human CB2 receptor expressed CHO-K1 cells by liquid scintillation counting. It counts as cell-based. The method in brief:
as §3

Assay [11] relates to Rattus norvegicus. The assay can be described thus: Inhibition of (3-benzyl-3-methyl-2,3-dihydrobenzofuran-6-yl)(piperidin-1-yl)methanone-induced antiallodynic activity in L5/L6 spinal nerve tight ligated neuropathic pain Sprague-Dawley rat model assessed as paw withdrawal threshold at 10 mg/kg, ip administered 15 mins before 3-benzyl-3-methyl-2,3-dihydrobenzofuran-6-yl)(piperidin-1-yl)methanone challenge. On the set-up: dose 10 mg/kg. The assay is classed as functional, organism-based. The method in brief: as §2

Calls of active or inactive are those of the source.

T1 sequence (P21554 whole entry): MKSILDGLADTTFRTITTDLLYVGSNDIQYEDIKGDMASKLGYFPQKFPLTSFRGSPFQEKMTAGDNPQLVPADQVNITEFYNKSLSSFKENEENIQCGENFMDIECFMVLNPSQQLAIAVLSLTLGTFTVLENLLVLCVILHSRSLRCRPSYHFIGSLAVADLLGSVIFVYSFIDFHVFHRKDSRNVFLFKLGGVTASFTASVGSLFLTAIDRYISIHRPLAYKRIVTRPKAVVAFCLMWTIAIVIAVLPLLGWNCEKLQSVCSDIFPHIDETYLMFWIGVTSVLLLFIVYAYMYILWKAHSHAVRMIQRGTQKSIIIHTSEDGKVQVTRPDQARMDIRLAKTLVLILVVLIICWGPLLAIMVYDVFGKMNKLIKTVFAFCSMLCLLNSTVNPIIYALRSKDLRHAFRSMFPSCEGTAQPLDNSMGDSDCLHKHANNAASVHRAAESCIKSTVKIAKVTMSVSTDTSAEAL
T2 sequence (P34972 whole entry): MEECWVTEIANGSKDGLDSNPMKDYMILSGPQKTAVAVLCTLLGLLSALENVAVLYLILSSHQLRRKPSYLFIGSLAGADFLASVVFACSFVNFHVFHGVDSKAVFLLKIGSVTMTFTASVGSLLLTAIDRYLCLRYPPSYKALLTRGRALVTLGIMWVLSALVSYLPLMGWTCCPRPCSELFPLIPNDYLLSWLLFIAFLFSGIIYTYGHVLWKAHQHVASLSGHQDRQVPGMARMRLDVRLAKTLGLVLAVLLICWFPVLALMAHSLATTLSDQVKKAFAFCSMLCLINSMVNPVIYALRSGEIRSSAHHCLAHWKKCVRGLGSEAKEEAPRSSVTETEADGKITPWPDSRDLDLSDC

Turning to `COCCN1C(=O)/C(=N\NC(=O)c2ccccc2)c2ccc(OC)cc21`, the concentration for a half-maximal effect (EC50) in assay [1] is over 10 µM; in assay [3], 492 nM. The Emax in assay [2] is -60%.

On to `CCCCCN1C(=O)/C(=N\NC(=O)C(C)(C)O)c2ccc(OC)cc21`, for which the half-maximal effective concentration (EC50) in assay [1] was over 10 µM; in assay [3], 14.7 nM. Besides, in assay [2], the Emax is -99%.

Turning to `CC1(Cc2ccccc2)COc2cc(C(=O)N3CCCCC3)ccc21` (centres undefined), in assay [4], the outcome was Active.

The molecule `CN(c1ccc2c(c1)nc(Cc1ccc3c(c1)CCO3)n2CC1CCCCC1)S(=O)(=O)c1ccccc1` displayed an inhibition constant Ki in assay [5] of 1.2 nM. Moreover, the Activity in assay [6] came to 0.7 nM. Besides, the midpoint of the response in [7], the EC50, lay at 2.2 nM.

Regarding `CCCCCN1C(=O)/C(=N\NC(=O)CC2CCCCC2)c2ccc(OC)cc21`, the figures for the EC50 in assay [1] and in assay [3] were over 10 µM and 43 nM, respectively. Also, the Emax in [2] is -88%.

As to `CCCCCN1C(=O)/C(=N\NC(=O)CC(C)C)c2ccc(OC)cc21`, the EC50 in assay [1] was over 10 µM; in assay [3] it was 11.7 nM. In addition, in [2], the Emax was -78%.

On to `CCCCN1C(=O)/C(=N\NC(=O)c2ccccc2)c2ccc(OC)cc21`, for which the EC50 in assay [1] was over 10 µM. For the same molecule, the Emax in assay [2] is -95%.

With `COc1ccc2c(c1)N(CC1CCCCC1)C(=O)/C2=N\NC(=O)c1ccccc1`, the Emax in assay [8] is 40.8%; in assay [2], -82%.

In the case of `CCCCCN1C(=O)/C(=N\NC(=O)c2ccccc2)c2ccc(OC)cc21`, in assay [1], the 50% effective concentration (EC50) amounted to 0.263 µM. Also, the values for the Emax in assay [8] and in assay [2] were 41% and -108%, respectively.

In the case of `COc1ccc2c(c1)N(CC1CCCCC1)C(=O)/C2=N\NC(=O)C1CCCCC1`, the half-maximal effective concentration (EC50) was over 10 µM in assay [1] and 71.6 nM in assay [3]. Moreover, the Emax in assay [2] is -69%.

`COc1ccc2c(c1)N(CCC1CCCCC1)C(=O)/C2=N\NC(=O)c1ccccc1`: the EC50 in [1] is over 10 µM. The Emax in assay [2] is -104%.

Turning to `CCCCCN1C(=O)/C(=N\NC(=O)C(C)(C)C)c2ccc(OC)cc21`, the EC50 in assay [1] is over 10 µM; in assay [3], 10 nM. For the same molecule, the Emax in assay [2] is -78%.

Molecule `COc1ccc(C(=O)c2c(C)n(CCN3CCOCC3)c3cc(I)ccc23)cc1` displayed an EC50 in assay [9] of 76.6 nM.

Regarding `CCCCCN1C(=O)/C(=N\NC(=O)C2CCCCC2)c2ccc(OC)cc21`, the figures for the EC50 in assay [1] and in assay [3] were over 10 µM and 28.7 nM, respectively. For the same molecule, the Emax in assay [2] was -105%.

Regarding `COc1ccc2c(c1)N(Cc1ccccc1)C(=O)/C2=N\NC(=O)c1ccccc1`, the EC50 in [1] is over 10 µM. Also, the Emax in assay [2] was -96%.

Take `CCCCCN1C(=O)/C(=N\NC(=O)OC(C)(C)C)c2ccc(OC)cc21`: the figures for the EC50 in assay [1] and in [3] were over 10 µM and 15.9 nM, respectively. Besides, the Emax in [2] is -97%.

On to `CCCCCCN1C(=O)/C(=N\NC(=O)c2ccccc2)c2ccc(OC)cc21`, for which the inhibitory constant (Ki) in assay [10] and in [6] was 89.9 nM in each case. Further, the results for the half-maximal effective concentration (EC50) in [1] and in assay [3] were over 10 µM and 88.2 nM, respectively. In assay [11], the result was Active. The Emax in assay [2] is -92%.

`CCCCCN1C(=O)/C(=N\NC(=O)CN2CCOCC2)c2ccc(OC)cc21`: the EC50 in [1] was over 10 µM; in [3], 13.3 nM. The Emax in [2] was -80%.

(Values after ChEMBL document CHEMBL1139382, “6-Methoxy-N-alkyl isatin acylhydrazone derivatives as a novel series of potent selective cannabinoid receptor 2 inverse agonists: design, synthesis, and binding mode prediction” (J Med Chem, 2009).)
